Experiment [1] can be described thus: Antiangiogenic effect in […] mouse microvascular choroid explants assessed as choroid sprouting at 10^-7 M after 4 days (reference value: 53%). Format: functional.
For experiment [2], the target named is Growth hormone secretagogue receptor type 1 (Homo sapiens, UniProt Q92847). Put plainly: Displacement of [125I]ghrelin expressed in LLC-PK1 cells incubated for 1 hr by gamma counting method. Format: cell-based. In outline:
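Membranes from LLC-PK1 cells transiently transfected with GHS-R1a (CaPO₄; harvested 24 h later; freeze/thaw lysis, 10000g), 10 μg protein/tube. Incubated with ¹²⁵I-ghrelin (40,000 cpm) and competitor 10⁻¹² to 10⁻⁵ M, 1 h at RT, in Tris/MgCl₂/EDTA/bacitracin buffer pH 7.3. Nonspecific binding set with 10⁻⁵ M competitor. Bound separated by filtration on PEI-soaked GF/C filters, gamma counted.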

The target in the next experiment is Platelet glycoprotein 4 (Rattus norvegicus, UniProt Q07969). Put plainly: Displacement of photoactivatable [125I]-Tyr-Bpa-Ala-Hexarelin from CD36 in Sprague-Dawley rat cardiac membranes incubated for 60 mins by densitometry. It counts as cell membranes, Membrane.
Chain of Platelet glycoprotein 4 (Q07969 whole entry): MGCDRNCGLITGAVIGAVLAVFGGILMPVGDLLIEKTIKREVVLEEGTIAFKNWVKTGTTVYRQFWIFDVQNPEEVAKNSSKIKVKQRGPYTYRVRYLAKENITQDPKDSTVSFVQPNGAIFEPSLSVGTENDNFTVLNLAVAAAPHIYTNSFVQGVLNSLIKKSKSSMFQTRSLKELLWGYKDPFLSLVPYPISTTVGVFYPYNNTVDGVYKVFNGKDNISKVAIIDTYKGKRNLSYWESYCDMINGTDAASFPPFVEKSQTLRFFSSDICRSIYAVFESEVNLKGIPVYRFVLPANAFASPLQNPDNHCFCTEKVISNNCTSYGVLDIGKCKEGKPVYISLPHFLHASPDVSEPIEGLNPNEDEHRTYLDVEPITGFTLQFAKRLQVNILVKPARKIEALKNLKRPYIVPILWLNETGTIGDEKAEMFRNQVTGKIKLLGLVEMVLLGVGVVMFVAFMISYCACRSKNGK

Starred links: 1 amine or outer side, 2 acyl side, 3 side chain; linkers in the order of their positions; H or OH if unused. Non-standard residues stand in square brackets, D forms with d. Residues, ends and D or L forms follow the SMILES beside them. Haic = O=C1[C@@H](N[*:1])CCc2cccc3c2N1[C@H](C(=O)[*:2])C3; dTrp(2-Me) = Cc1[nH]c2ccccc2c1C[C@@H](N)C(=O)O; azaTyr = O=C(N(Cc1ccc(O)cc1)N[*:1])[*:2]; azaPhe = O=C(N(Cc1ccccc1)N[*:1])[*:2]; azaLeu = CC(C)CN(N[*:1])C(=O)[*:2]; azaGly = NNC(=O)O

Chain of Growth hormone secretagogue receptor type 1 (Q92847 whole entry): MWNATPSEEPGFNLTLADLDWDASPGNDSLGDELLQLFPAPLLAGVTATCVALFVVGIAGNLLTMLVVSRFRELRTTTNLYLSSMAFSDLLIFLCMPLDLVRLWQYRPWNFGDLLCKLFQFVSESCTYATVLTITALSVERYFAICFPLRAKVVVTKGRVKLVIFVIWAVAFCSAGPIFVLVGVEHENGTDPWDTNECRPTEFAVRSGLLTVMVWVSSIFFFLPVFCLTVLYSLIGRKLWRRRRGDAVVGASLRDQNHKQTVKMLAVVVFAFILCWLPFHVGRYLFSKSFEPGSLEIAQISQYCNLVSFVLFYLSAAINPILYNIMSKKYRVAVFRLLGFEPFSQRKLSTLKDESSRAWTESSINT

For `C[C@H](NC(=O)[C@@H](Cc1c[nH]c2ccccc12)NC(=O)[C@@H](N)Cc1cnc[nH]1)C(=O)NN(Cc1ccc(O)cc1)C(=O)N[C@H](Cc1ccccc1)C(=O)N[C@@H](CCCCN)C(N)=O` (H-H[dW]A[azaTyr][dF]K-NH2), the Activity in experiment [1] is given as 17%.

In the case of `C[C@H](N)C(=O)N[C@H](Cc1c[nH]c2ccccc12)C(=O)N[C@@H](C)C(=O)NN(Cc1ccccc1)C(=O)N[C@H](Cc1ccccc1)C(=O)N[C@@H](CCCCN)C(N)=O` (H-A[dW]A[azaPhe][dF]K-NH2), the Activity in experiment [1] came to 105%. Further, the IC50 in experiment [2] is more than 10 µM; on Platelet glycoprotein 4, 7.58 µM.

For `C[C@H](N)C(=O)NN(Cc1ccccc1)C(=O)N[C@@H](C)C(=O)N[C@@H](Cc1c[nH]c2ccccc12)C(=O)N[C@H](Cc1ccccc1)C(=O)N[C@@H](CCCCN)C(N)=O` (H-A[azaPhe]AW[dF]K-NH2), the Activity in experiment [1] was 28%. Besides, the IC50 in experiment [2] was more than 10 µM; on Platelet glycoprotein 4, 42.7 µM.

Regarding `CC(C)CN(NC(=O)[C@H](N)Cc1c[nH]c2ccccc12)C(=O)N[C@@H](Cc1c[nH]c2ccccc12)C(N)=O`, in experiment [1], the Activity stood at 47%. Moreover, the IC50 (in experiment [2]; on Platelet glycoprotein 4) was more than 10 µM in each case.

As for `Cc1[nH]c2ccccc2c1C[C@@H](NC(=O)[C@@H]1Cc2cccc3c2N1C(=O)[C@@H](N)CC3)C(=O)N[C@H](CCCCN)C(=O)N[C@@H](Cc1c[nH]c2ccccc12)C(=O)N[C@H](Cc1ccccc1)C(=O)N[C@@H](CCCCN)C(N)=O` (Haic-[dTrp(2-Me)][dK]W[dF]K-NH2), the Activity in experiment [1] is on record as 3%. In addition, the figures for the IC50 (in experiment [2]; on Platelet glycoprotein 4) were 0.75 µM and 1.11 µM, respectively.

Regarding `CC(C)CN(NC(=O)[C@@H](Cc1c[nH]c2ccccc12)NC(=O)[C@@H](N)Cc1cnc[nH]1)C(=O)N[C@@H](Cc1c[nH]c2ccccc12)C(=O)N[C@H](Cc1ccccc1)C(=O)N[C@@H](C)C(N)=O` (H-H[dW][azaLeu]W[dF]A-NH2), the Activity in experiment [1] was 25%. The molecule also showed an IC50 at Platelet glycoprotein 4 of 7.59 µM.

Turning to `C[C@H](N)C(=O)N[C@H](Cc1c[nH]c2ccccc12)C(=O)NNC(=O)N[C@@H](Cc1c[nH]c2ccccc12)C(=O)N[C@H](Cc1ccccc1)C(=O)N[C@@H](CCCCN)C(N)=O` (H-A[dW][azaGly]W[dF]K-NH2), the Activity in experiment [1] stood at 72%. Moreover, the IC50 at Platelet glycoprotein 4 is 6.06 µM.

With `C[C@H](NC(=O)[C@@H](Cc1ccccc1)NC(=O)N(Cc1ccccc1)NC(=O)[C@H](C)NC(=O)[C@@H](Cc1c[nH]c2ccccc12)NC(=O)[C@@H](N)Cc1cnc[nH]1)C(N)=O` (H-H[dW]A[azaPhe][dF]A-NH2), the IC50 (in experiment [2]; on Platelet glycoprotein 4) was more than 10 µM throughout.

Source of the values: ChEMBL document CHEMBL2163252, “Azapeptide analogues of the growth hormone releasing peptide 6 as cluster of differentiation 36 receptor ligands with reduced affinity for the growth hormone secretagogue receptor 1a” (J Med Chem, 2012).
